UPR CHOP act = apoptotic UPR (CHOP) activation | actives 0.34% (n = 330,000) | activation, % at 10 µM | AID 449763 | CHO-CHOP luciferase reporter, luminescence; percent of tunicamycin response over DMSO baseline;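 active means at 10 µM dose, activation of 40% or more, normalized to positive control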;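 further: 100% = tunicamycin at 10 µg/mL and 0% = DMSO alone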
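Assay system: CHO-CHOP cells, stable luciferase reporter of PERK-eIF2a-CHOP signalling / Buffer or medium: F12 plus 10% serum / Compound dosing: one dose, 10 µM in 0.5% DMSO / Times: 6 h compound treatment, 37 °C / Technique: luciferase luminescence / Read-out: % reporter activation, DMSO baseline versus tunicamycin full activation / Benchmarks: tunicamycin and DMSO controls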
UPR XBP1 act = adaptive UPR (XBP1) activation; CHO-XBP1 luciferase reporter, IRE1-XBP1 UPR activation, luminescence; percent of tunicamycin response, DMSO as zero; AID 463104; activation, % at 20 µM; actives 0.33% (n = 330,000);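 active means versus positive control, 20 µM dose yields 30% or more activation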;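 further: 100% = tunicamycin at 10 µg/mL and 0% = DMSO only wells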
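Assay system: CHO-XBP1 luciferase reporter cells; Schedule: 6 h treatment, 37 °C; Detection: glow luminescence from Steady-Glo reagent; Benchmarks: high control tunicamycin 10 µg/mL final, low control DMSO vehicle only.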
CHOP inh = CHOP inhibition in unfolded protein response. CHO-K1 CHOP-promoter luciferase, tunicamycin-induced, 15-18 h. inhibition, % at 10 µM. actives 3.8% (n = 220,000). AID 2732;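 active means compounds that reduced the stress-induced luciferase reporter signal by more than about 70% of percent inhibition, limit read from the data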;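 further: 0% = tunicamycin plus vehicle and 100% = wells without tunicamycin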
p-CIP stab down = compounds decreasing mouse p/CIP protein stability; actives 0.01% (n = 290,000); F442A p/CIP-EGFP cells, EGFP fluorescence, 16 h; decrease of EGFP signal, % at 10 µM; Q05BA5; AID 1984;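 active means EGFP signal decrease of at least 30% at 10 µM or well 3 SD below plate mean, unless failing retest; inactive means the rest, including hits failing retest or dose response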
B2AR ag = agonists of human beta-2 adrenergic receptor inducing internalization; P07550; Am2.2-beta2AR cells, FAP receptor internalization, flow cytometry; response, % (test concentration not listed); actives 0.43% (n = 340,000);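 active means response above a set limit, near 3 SD of response in nonfluorescent compounds, cut at about 42% in these data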
Dynein transport = dynein cargo transport inhibition; 3617.4 mouse cells, GR-EGFP nuclear translocation imaging; test concentration mostly 20 µM; stimulated with dexamethasone, 1 µM; active compounds read low; AID 1381; z-score, hits read low; actives 0.47% (n = 220,000);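 active means plate z-score of nuclear minus cytoplasmic receptor signal below a set negative limit, without overly bright fluorescence or cell loss, cut at about -3.5 in these data, passing the limit was not always enough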;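 further: z-score of nuclear minus cytoplasmic ring GR-EGFP intensity difference per well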
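Buffer or medium: tet-free medium with charcoal-stripped serum / Also added: dexamethasone agonist, 1.0 µM final, for 30 min / Timing: induction 48 h, compound 1 h, agonist 30 min / Measured by: high-content fluorescence imaging after fixation / Read-out: nuclear-to-cytoplasmic GR-EGFP distribution per well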
Beta2AR ag CP1 = agonists of human beta-2 adrenergic receptor. AID 540358. percent response (surface receptor), % at 10 µM. actives 25% (n = 1,100). shares compounds with B2AR ag. Am2.2-beta2AR cells, FAP surface receptor, flow cytometry; active compounds read low;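 active means surface receptor percent response at or below 58%, roughly 3 SD from nonfluorescent compounds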
FAP fluor counter = counter-screen for beta-2AR agonists: fluorescence in Am2.2 cells. shares compounds with B2AR ag. FAP fluorogen flow cytometry, fluorescence counterscreen; active compounds read low. calls only at 10 µM. 1,100 tested, under 10 active;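 active means percent response below a set limit in fluorescence channel 1 and below 50% in channel 8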
The depositor's hits bear a star; i = inactive; . = not tested or not shown. The full list was thinned out, with hits kept by preference.

SMILES | UPR CHOP act | UPR XBP1 act | CHOP inh | p-CIP stab down | B2AR ag | Dynein transport | Beta2AR ag CP1 | FAP fluor counter
O=C(c1ccc(-c2ccc([N+](=O)[O-])cc2)o1)N1CCCCCCC1 | 9 | 4 | . | . | 52* | . | 128 | i
COc1ccc(Nc2nnc(-c3ccc(O)cc3)c3ccccc23)cc1 | 1 | 0 | 26 | 2 | 17 | -0.88 | . | .
Cc1ccc(OCC(=O)Nc2ccc(-c3nc4ncccc4o3)cc2)c(C)c1 | -1 | -2 | 84* | -8 | 116* | 0.79 | 16* | i
O=C(COc1ccccc1)Nc1ccc(S(=O)(=O)N2CCOCC2)cc1 | -6 | -1 | -10 | -5 | -11 | 0.053 | . | .
COc1ccc(OCC(=O)Nc2ccc(S(=O)(=O)N3CCOCC3)cc2)cc1 | 1 | -1 | 6 | -24 | 0 | 0.34 | . | .
Cc1cc(-c2ccccc2)nc(SCC(=O)N2CCCC2)n1 | -2 | -3 | 19 | 12 | -19 | 0.35 | 115 | i
Cc1nc2ccc(Cl)cc2c(-c2ccccc2Cl)c1CC(=O)O | 3 | -1 | 8 | -6 | 46* | 0.46 | 93 | i
Nc1cc(N)nc(SCc2cc([N+](=O)[O-])cc3c2OCOC3)n1 | 1 | -4 | 1 | 4 | 55* | -1.1 | 10.0* | i
Cc1cc(C)nc(SCC(=O)N2CCCCC2)n1 | -2 | -1 | -5 | -17 | 2 | -0.29 | . | .
CN(c1ccccc1)c1ccc(/C=N/NC(=O)CC#N)cc1 | 1 | 0 | 26 | -20 | -6 | -0.17 | 104 | i
Cc1ccc(-n2ncc(C(=O)Nc3cc(Cl)ccc3Cl)c2C2CCNCC2)cc1 | 1 | 6 | -13 | -4 | 27 | -1.3 | . | .
COc1ccc(CC(=O)Nc2cccc(-c3cn4ccccc4n3)c2)cc1 | 7 | 4 | 19 | -1 | -5 | 0.3 | . | .
Cc1ccc2c(c1)C(=O)C(=O)N2CCCOc1ccccc1C | 4 | 25 | 62 | -6 | 42* | -0.59 | 91 | i
O=C(COc1ccc(S(=O)(=O)N2CCOCC2)cc1)Nc1ccc2c(c1)OCCO2 | 0 | -3 | 6 | -1 | 5 | -1.1 | 85 | i
Cc1cc2c(=Cc3ccc(N(C)C)cc3)c3ccccc3n2[n+]1C | . | . | . | . | -195 | . | . | .
COCCn1c(SCC(=O)N2CCCCCC2)nnc1-c1ccco1 | 2 | 4 | . | 1 | 0 | . | . | .
COc1ccc(CC(=O)Nc2ccc(-c3cn4ccccc4n3)cc2)cc1 | 5 | 6 | 6 | -19 | 93* | 0.24 | 19* | i
Cc1c(C(=O)N2CCOCC2)oc2ccc(S(=O)(=O)N3CCCC3)cc12 | 2 | -3 | 30 | 3 | 4 | 0.52 | . | .
O=C(COc1ccc(S(=O)(=O)N2CCOCC2)cc1)Nc1ccc(Cl)c(C(F)(F)F)c1 | 1 | -5 | 48 | 2 | -4 | -0.78 | 114 | i
O=C(COc1ccc(S(=O)(=O)N2CCOCC2)cc1)Nc1ccc(Br)cc1 | -2 | -4 | . | . | -1 | . | 102 | i
O=C(CCn1c(=O)[nH]c2ccsc2c1=O)NCc1ccc(F)cc1 | 2 | 2 | 1 | -5 | -7 | -0.7 | 95 | i
CC(=O)N1CCc2cc(C(=O)CN3CCC(C)CC3)ccc21 | 0 | -2 | 3 | -20 | 5 | -0.94 | . | .
CCOc1ccc(NC(=O)COc2ccc(S(=O)(=O)N3CCOCC3)cc2)cc1 | -1 | -1 | . | . | -4 | . | 51* | i
Cc1ccc(-n2ncc(C(=O)Nc3cc(Cl)cc(Cl)c3)c2C2CCNCC2)cc1C | . | . | 3 | 0 | 56* | -0.53 | 76 | i
C[C@H](NC(=O)N1CCC(Cc2ccccc2)CC1)C(=O)O | 2 | -6 | . | -4 | -10 | . | . | .
SMILES | UPR CHOP act | UPR XBP1 act | CHOP inh | p-CIP stab down | B2AR ag | Dynein transport | Beta2AR ag CP1 | FAP fluor counter
COc1ccc(S(=O)(=O)N2CC=C(C(=O)NC3CCCC3)CC2)cc1 | 0 | -2 | . | -6 | -11 | . | . | .
Cc1ccc(OCCn2c(=S)[nH]c3ccccc32)c(C(C)C)c1 | -3 | -4 | . | -9 | 69* | . | 106 | i
Cc1ccc(NC(=O)Nc2ccc3c(c2)nnn3C)cc1C | 3 | -2 | . | 6 | -2 | . | . | .
Cc1c(C(=O)N2CCc3ccccc3C2)oc2ccc(S(=O)(=O)N3CCCCCC3)cc12 | 1 | -3 | 36 | -2 | 48* | 0.72 | 63 | i
CN(C)c1ccc(C=c2c3ccccc3n3c2c2ccccc2[n+]3C)cc1 | . | . | . | . | 50* | . | 91 | i
O=c1c2ccccc2[nH]c(=S)n1Cc1ccc2c(c1)OCO2 | 2 | 5 | 25 | 12 | -11 | 0.95 | . | .
CCOc1ccc(NC(=O)Nc2ccc3c(c2)nnn3C)cc1 | 2 | -4 | 22 | -10 | 60* | 0.43 | 101 | i
N#CCC(=O)N/N=C/c1ccc(Cl)cc1 | 3 | -3 | -13 | 0 | 2 | -0.72 | . | .
COc1ccccc1NC(=O)C1CCN(C(=O)NCc2ccccc2)CC1 | 0 | 0 | . | -5 | -3 | . | . | .
O=C(CCCCCn1c(=S)[nH]c2ccccc2c1=O)NCc1ccc2c(c1)OCO2 | -2 | -2 | 25 | 1 | 113* | -0.43 | 29* | i
O=C(N/C(=C\c1ccc([N+](=O)[O-])cc1)C(=O)N1CCCCC1)c1ccc(Br)o1 | 0 | -4 | . | -22 | -5 | . | . | .
COC(=O)c1ccc(NC(=O)COc2ccc(S(=O)(=O)N3CCCCC3)cc2)cc1 | -2 | -1 | -18 | -6 | 87* | -0.0065 | 9.0* | i
Cc1cccc(OCCn2c(=S)[nH]c3ccccc32)c1 | 1 | -2 | -11 | 1 | -11 | -0.41 | . | .
O=C(c1ccc(-c2ccc([N+](=O)[O-])cc2)o1)N1CCCC(C(F)(F)F)C1 (stereo unspecified) | 3 | 0 | . | . | -7 | . | . | .
O=C(CSc1nnc(-c2c[nH]c3ccccc23)o1)NCC1CCCO1 (stereo unspecified) | -1 | -1 | . | . | 3 | . | . | .
CCN1CCN(c2ccc(S(=O)(=O)N3CCCCC3)cc2NC(=O)/C=C/c2cccc(OC)c2OC)CC1 | 2 | -6 | . | 3 | 28 | . | . | .
O=C(CCCCCn1c(=O)[nH]c2ccsc2c1=O)NCc1ccc2c(c1)OCO2 | 3 | 0 | -15 | 0 | 113* | -0.13 | 26* | i
O=C(Cc1ccccc1)NC1(Cc2ccc(O)cc2)CCCCC1 | -1 | -5 | 10 | -1 | 57* | -0.33 | 47* | i
NNC(=O)CC(=O)NC1(Cc2ccc(O)cc2)CCCCC1 | 0 | 1 | 6 | -11 | 1 | 0.86 | . | .

From PubChem BioAssay
